Screens deposited in PubChem BioAssay by Johns Hopkins Ion Channel Center.
In the library only some 2.9% were active in any assay of this set; here they are far more common.
TRPC6 act: mouse TRPC6 channel activators, primary screen, cell-based, HEK293, membrane potential dye; Short transient receptor potential channel 6 (Mus musculus), Q61143; HEK293-TRPC6 membrane potential dye fluorescence; hits give high values; B-score at 10 µM; 0.13% of 310,000 active; AID 2550, 2010;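 active = B-score of the integrated fluorescence ratio above library mean plus 3 SD, and starting fluorescence ratio within library mean plus 5 SD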;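 note: higher score means more depolarization so channel activation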
TRPC4 PAM: positive allosteric modulators of TRPC4, primary screen, cell-based, mouse TRPC4beta, HEK293 mu-opioid, Fluo-4 calcium; DAMGO EC20, Fluo-4 Ca2+ flux; hits give high values; AID 2227, 2009; 0.42% of 310,000 active; B-score at 10 µM;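 active = B-score of calcium response area above 5 SD of library B-scores, with initial fluorescence ratio within 5 SD of library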;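 note: B-score of integrated fluorescence ratio over time as area under calcium response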
TRPC6 inhibitor: mouse TRPC6 channel inhibitors, primary screen, cell-based, HEK293, membrane potential dye; Short transient receptor potential channel 6 (Mus musculus), Q61143; ACh-evoked depolarization; hits give low values; B-score at 10 µM; 1.1% of 310,000 active; AID 2553, 2010;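 active = B-score under library mean minus 3 SD, initial fluorescence not abnormally high, positive integrated signal ratio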;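 note: B-score derived from integrated fluorescence ratio over the kinetic read; more negative B-score means stronger inhibition of depolarization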
TRPC4 agonist: activators of mouse TRPC4 channel, primary screen, Fluo4 calcium, HEK293 TRPC4beta/mu-opioid cells | Short transient receptor potential channel 4 (Mus musculus), Q9QUQ5 | Fluo4 calcium fluorescence; hits give high values | 0.49% of 310,000 active | B-score at 10 µM;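 active = B-score above 5 SD of library B-scores, and initial fluorescence ratio not above library mean plus 5 SD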;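 note: positive B-score marks a calcium rise read as TRPC4 activation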
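Material: TRPC4beta and mu-opioid receptor HEK293 stable cells | Incubation: 45 min room-temperature Fluo4 loading, 110 s read | Detection: Kinetic Fluo4 calcium fluorescence | Measure: Integrated baseline-normalised fluorescence ratio, converted to per-well B score | Benchmarks: Low control buffer alone, high control maximal DAMGO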
TRPC4 inh: inhibitors of mouse TRPC4 channel, primary screen, Fluo4 calcium, HEK293 TRPC4beta/mu-opioid cells; Short transient receptor potential channel 4 (Mus musculus), Q9QUQ5; DAMGO-evoked Fluo4 calcium flux; hits give low values; B-score at 10 µM; 0.39% of 300,000 active; AID 2247, 2010;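 active = B-score over 3 SD under the library average, no early fluorescence shift, positive overall ratio signal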
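System: stable TRPC4beta/mu-opioid receptor HEK293 cells; Dosing: single-point compound dosing; Measured by: Fluo4 Ca2+ flux fluorescence; Read-out basis: per-well B score of integrated baseline-normalized Fluo4 ratio.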
Kir21 inh: inhibitors of mouse Kir2.1 inward-rectifier potassium channel; AID 1672, 2009; HEK293-Kir2.1, FluxOR thallium flux fluorescence; hits give low values; 0.85% of 310,000 active; B-score at 10 µM;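 active = fluorescence ratio B-score at or below minus 3 SD of library scores, with starting-brightness B-score within 2 SD, cut at about -4.2 in these data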;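 note: channel flux triggered by added potassium and thallium sulfate stimulus; B-score of peak minus minimum fluorescence over baseline after thallium stimulus; more negative B-score means stronger Kir2.1 block with less thallium influx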
Target sequence (P35561 whole entry, looked up): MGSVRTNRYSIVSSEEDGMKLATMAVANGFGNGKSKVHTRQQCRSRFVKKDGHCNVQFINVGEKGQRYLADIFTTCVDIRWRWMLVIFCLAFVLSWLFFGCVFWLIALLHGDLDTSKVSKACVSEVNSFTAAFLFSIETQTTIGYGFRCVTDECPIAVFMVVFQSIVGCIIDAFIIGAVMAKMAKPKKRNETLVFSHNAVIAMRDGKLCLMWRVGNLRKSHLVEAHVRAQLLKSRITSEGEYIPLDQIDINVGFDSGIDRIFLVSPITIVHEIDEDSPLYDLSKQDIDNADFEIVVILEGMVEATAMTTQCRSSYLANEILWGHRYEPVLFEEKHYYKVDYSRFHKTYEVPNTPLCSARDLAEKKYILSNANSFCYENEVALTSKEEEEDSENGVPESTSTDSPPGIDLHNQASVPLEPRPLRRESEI
HEK293 MPD ctr: parental HEK293 membrane potential modulation, confirmation, counter-screen for TRPC6 modulator project, cell-based | shares compounds with TRPC6 inhibitor | membrane potential dye fluorescence | membrane potential signal change, % at 10 µM | 51% of 2,400 active | AID 488924, 2010;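 active = membrane potential signal moves up or down beyond 5 SD from buffer-only wells, on both duplicate plates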
HEK293 MPD ctr 2: second check of TRPC6 modulator effects in parental HEK293 cells. shares compounds with TRPC6 inhibitor. membrane potential dye fluorescence; after compound, maximal acetylcholine stimulation. inhibition, % at 10 µM. 14% of 2,400 active;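 active = membrane potential signal drops by more than 5 SD from the mean control signal, in both duplicate plates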;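 note: plate controls were acetylcholine ECmax control wells for no effect and buffer only wells for full effect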
TRPC4 ctr mod: TRPC4 modulation by TRPC6 hit compounds, confirmation, selectivity assay for TRPC6 modulator project, cell-based, HEK293 TRPC4/mu-opioid, membrane potential dye, mouse; shares compounds with TRPC6 inhibitor; 69% of 2,400 active; percent change from control (negative = decrease, positive = increase), % at 10 µM; membrane potential fluorescence;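 active = membrane potential signal moved up or down beyond 5 SD of buffer control wells, in both duplicate plates, actives on both sides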;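 note: plate controls were assay buffer wells for no effect and DAMGO maximal-effect wells for full effect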
TRPC4/MOR inh 2: mouse TRPC4 off-target activity of TRPC6 modulators, second screen; shares compounds with TRPC6 inhibitor; HEK293 TRPC4/mu-opioid, membrane potential dye fluorescence; stimulated with maximal-effect DAMGO; inhibition, % at 10 µM; 55% of 2,400 active;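 active = drop in membrane potential signal beyond 5 SD of the control wells in both duplicate plates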;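 note: TRPC4 counter screen for TRPC6 hits run under conditions tuned for TRPC6 not TRPC4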
TRPC6 inh conf: mouse TRPC6 channel inhibitors, confirmation, HEK293 cells, membrane potential dye, duplicate | shares compounds with TRPC6 inhibitor | ACh-evoked depolarization | inhibition, % at 10 µM | 43% of 3,300 active | AID 488960, 2010;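 active = fluorescence ratio falls more than 5 SD below the full-stimulation control mean, in both duplicate runs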;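 note: integrated fluorescence ratio of peak minus minimum over baseline after agonist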
TRPC6 act conf: mouse TRPC6 channel activators, confirmation, HEK293 cells, membrane potential dye, duplicate | HEK293-TRPC6 membrane potential dye fluorescence, FDSS | 11% of 2,800 active | activation, % at 10 µM | shares compounds with TRPC6 inhibitor | AID 488961, 2010;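 active = ratio signal rise beyond 5 SD above unstimulated control wells' mean, seen in both duplicate runs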;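 note: plate controls were buffer EC0 wells for no effect and acetylcholine ECmax response for full effect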
Active calls of the source: *; i = inactive; / = no result given; + = active, no number.

SMILES	TRPC6 act	TRPC4 PAM	TRPC6 inhibitor	TRPC4 agonist	TRPC4 inh	Kir21 inh	HEK293 MPD ctr	HEK293 MPD ctr 2	TRPC4 ctr mod	TRPC4/MOR inh 2	TRPC6 inh conf	TRPC6 act conf
CC(=O)c1ccc(Nc2nc(=O)c3cccnc3s2)cc1	i	i	-5.78*	i	i	1.04	-175.5%*	i	-33.0%*	i	i	i
N=c1c2c(n(Cc3cccc(Cl)c3)c3c1CCC3)CCCC2	i	i	i	i	i	-0.01	/	/	/	/	/	/
CCCCCN(C(=O)CSc1n[nH]c(-c2ccc(C)cc2)n1)c1c(N)n(CCCC)c(=O)[nH]c1=O	i	i	i	i	i	-0.86	/	/	/	/	/	/
CCN1CCN(C(=O)Cn2nc(-c3ccc(Cl)cc3)ccc2=O)CC1	i	i	i	i	i	1.28	/	/	/	/	/	/
COc1ccc(Nc2nc(-c3sc(N)nc3C)cs2)cc1	i	i	i	i	i	0.21	/	/	/	/	/	/
Cc1ccccc1NC(=O)CN1CCC(C(=O)c2ccc3c(c2)OCCO3)CC1	i	i	-5.55*	i	i	1.07	i	i	i	i	i	i
CCOc1ccccc1CN1CCC(n2nccc2NC(=O)CCCc2ccccc2)CC1	i	i	i	i	i	-1.59	/	/	/	/	/	/
CCN(CC)CCn1c2c(c(SCC(=O)Nc3ccc4c(c3)OCCO4)nc1=O)CCCC2	i	i	i	i	i	-0.73	/	/	/	/	/	/
CC1=CC2=NC(=O)/C(=C/c3coc4ccc(Cl)cc4c3=O)C(=N)N2O1	52*	i	i	i	i	-10.8	+	+	287.0%*	101.0%*	/	457.0%*
COc1ccc(S(=O)(=O)N2CCC(N3CCN(Cc4ccccc4)CC3)CC2)cc1	i	i	-5.31*	i	i	-1.64	134.0%*	i	18.0%*	32.5%*	43.5%*	/
Cc1cc(S(=O)(=O)N2CCN(C(=O)c3ccco3)CC2)ccc1F	i	i	i	i	i	-0.43	/	/	/	/	/	/
COc1ccc(C)c2sc(N(CCN(C)C)C(=O)c3cccc(N4C(=O)CCC4=O)c3)nc12	i	i	-6.37*	68*	i	1.71	i	i	-17.5%*	43.5%*	i	i
Cn1c(N)c(S(=O)(=O)N2CCN(Cc3ccccc3)CC2)c(=O)n(C)c1=O	i	i	i	i	i	1.6	/	/	/	/	/	/
COC(=O)c1ccc2nc(C)cc(Nc3ccccc3C)c2c1	i	i	-5.88*	i	i	-0.65	-149.0%*	i	-25.0%*	43.0%*	58.0%*	i
C=C1CCN([C@@H](Cc2ccccc2)C(=O)NCc2ccc(Cl)cc2)S(=O)(=O)c2ccccc21	i	i	i	i	i	-1.24	/	/	/	/	/	/
Cc1ccc(C#CC[N+]2(CC#Cc3ccc(C)cc3)CCCCC2)cc1	i	i	-5.39*	i	i	-6.81*	92.0%*	i	17.0%*	i	44.5%*	/
C[N+]1(CN2C(=O)C3C4C=CC(C4)C3C2=O)CCCCC1 (stereo unspecified)	i	i	-5.56*	i	i	0.42	i	i	i	i	48.5%*	i
c1ccc(-n2cc(CN3CCCC(CN4CCCC4)C3)c(-c3ccc4c(c3)OCO4)n2)cc1 (stereo unspecified)	i	i	-5.81*	i	i	0.22	i	i	i	73.0%*	i	i
COc1cc(/C=C/C(=O)c2ccc3c(c2)OCO3)cc(Cl)c1O	52.3*	i	i	100*	i	-9.65	+	+	257.5%*	53.5%*	/	342.0%*
N=C1/C(=C\c2coc3ccccc3c2=O)C(=O)N=C2SC=CN12	26.4*	i	-7.96*	i	i	-1.89	640.0%*	118.5%*	119.0%*	77.0%*	i	107.0%*
COc1ccc(C)cc1N=Nc1ccc(O)c2ncccc12	i	i	-5.07*	i	i	2.46	-135.0%*	i	-33.5%*	73.0%*	i	i
COc1cccc2sc(N(CCN(C)C)C(=O)/C=C/c3cccs3)nc12	i	i	-6*	i	i	1.79	i	i	-9.5%*	71.5%*	43.0%*	i
NCCSc1c(-c2ccc(F)cc2)[nH]c2ccccc12	i	i	-6.04*	i	i	-0.78	i	i	i	83.0%*	77.0%*	i
O=C(Cn1nc(C(F)(F)F)cc1C1CC1)NCc1ccccc1F	i	i	i	i	i	0.63	/	/	/	/	/	/
CCOC(=O)CCNC(=O)N1CCCC(N(C)CCc2ccccc2)C1 (stereo unspecified)	i	i	i	i	i	-0.08	/	/	/	/	/	/
Fc1ccc(Oc2ccnc(Cl)n2)c(Cl)c1	i	i	i	i	i	0.85	/	/	/	/	/	/
Cn1c(=O)c2c(ncn2CC(=O)OCC(=O)Nc2ccc(Cl)cc2)n(C)c1=O	i	i	i	i	i	-1.47	/	/	/	/	/	/
